Source: ChEMBL document CHEMBL1926651, “Design, synthesis, antiviral and cytostatic evaluation of novel isoxazolidine nucleotide analogues with a 1,2,3-triazole linker” (Eur J Med Chem, 2012)
Activity calls are given as the source filed them. The rule behind the calls is not given here.

Key:
[1] = tested on: Human alphaherpesvirus 1; test: Antiviral activity against Herpes simplex virus 1 KOS infected in human HEL cells assessed as inhibition of viral plaque formation at 250 uM; format: functional, organism-based
Method in brief: (§1)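 Confluent host cell monolayers were inoculated with 100 CCID50 of virus in the presence of test compound at serial dilutions (250, 50, 10, … μM). Viral cytopathicity was scored once it reached completion in untreated virus-infected controls.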

[2] = tested on: Human alphaherpesvirus 2; test: Antiviral activity against Herpes simplex virus 2 G infected in human HEL cells assessed as inhibition of viral plaque formation at 250 uM; format: functional, organism-based; settings: strain G
[3] = tested on: Human alphaherpesvirus 1; test: Antiviral activity against thymidine kinase-deficient acv-resistant Herpes simplex virus 1 KOS infected in human HEL cells assessed as inhibition of viral plaque formation at 250 uM; format: functional, organism-based
[4] = tested on: Vaccinia virus; test: Antiviral activity against Vaccinia virus infected in human HEL cells assessed as inhibition of viral plaque formation at 250 uM; format: functional, organism-based; settings: Orthopoxvirus vaccinia; method in brief: as §1
[5] = tested on: Vesicular stomatitis virus; test: Antiviral activity against Vesicular stomatitis virus infected in human HEL cells assessed as inhibition of viral plaque formation at 250 uM; format: functional, organism-based; method in brief: as §1
[6] = tested on: Human betaherpesvirus 5; test: Antiviral activity against Human cytomegalovirus AD169 infected in human HEL cells assessed as inhibition of viral plaque formation at 250 uM; format: functional, organism-based
[7] = tested on: Human betaherpesvirus 5; test: Antiviral activity against Human cytomegalovirus Davis infected in human HEL cells assessed as inhibition of viral plaque formation at 250 uM; format: functional, organism-based
[8] = tested on: Human alphaherpesvirus 3; test: Antiviral activity against thymidine kinase-positive Varicella Zoster virus Oka infected in human HEL cells assessed as inhibition of viral plaque formation at 250 uM; format: functional, cell-based; settings: strain Oka vaccine
[9] = tested on: Human alphaherpesvirus 3; test: Antiviral activity against thymidine kinase-deficient Varicella Zoster virus 07/1 infected in human HEL cells assessed as inhibition of viral plaque formation at 250 uM; format: functional, organism-based
[10] = tested on: Human respirovirus 3; test: Antiviral activity against Parainfluenza-3 virus infected in african green monkey Vero cells assessed as inhibition of viral plaque formation at 250 uM; format: functional, organism-based; method in brief: as §1
[11] = tested on: Mammalian orthoreovirus 1; test: Antiviral activity against Reovirus-1 infected in african green monkey Vero cells assessed as inhibition of viral plaque formation at 250 uM; format: functional, organism-based; method in brief: as §1
[12] = tested on: Sindbis virus; test: Antiviral activity against Sindbis virus infected in african green monkey Vero cells assessed as inhibition of viral plaque formation at 250 uM; format: functional, organism-based; method in brief: as §1
[13] = tested on: Coxsackievirus B4; test: Antiviral activity against Coxsackievirus B4 infected in african green monkey Vero cells assessed as inhibition of viral plaque formation at 250 uM; format: functional, organism-based; method in brief: as §1
[14] = tested on: Punta Toro virus; test: Antiviral activity against Punta Toro virus infected in african green monkey Vero cells assessed as inhibition of viral plaque formation at 250 uM; format: functional, organism-based
[15] = tested on: Vesicular stomatitis virus; test: Antiviral activity against Vesicular stomatitis virus infected in human Hela cells assessed as inhibition of viral plaque formation at 250 uM; format: functional, organism-based
[16] = tested on: Coxsackievirus B4; test: Antiviral activity against Coxsackievirus B4 infected in human HeLa cells assessed as inhibition of viral plaque formation at 250 uM; format: functional, organism-based; method in brief: as §1
[17] = tested on: Respiratory syncytial virus; test: Antiviral activity against Respiratory syncytial virus infected in human HeLa cells assessed as inhibition of viral plaque formation at 250 uM; format: functional, organism-based; method in brief: as §1
[18] = tested on: Felid alphaherpesvirus 1; test: Antiviral activity against Felid herpesvirus 1 infected in CrFK cells assessed as inhibition of viral plaque formation at 250 uM; format: functional, organism-based; method in brief: as §1
[19] = tested on: Feline coronavirus; test: Antiviral activity against Feline coronavirus infected in CrFK cells assessed as inhibition of viral plaque formation at 250 uM; format: functional, organism-based; method in brief: as §1
[20] = tested on: Human immunodeficiency virus 2; test: Antiviral activity against Human immunodeficiency virus 2 infected in human CEM cells assessed as inhibition of virus-induced giant cell formation after 4 days by microscopic analysis; format: functional, organism-based; settings: CCRF-CEM
Method in brief: (§2)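 CEM cells at about 3 × 10⁵ cells/cm³ were infected with 100 CCID50/mL of HIV-1(IIIB) or HIV-2(ROD), then seeded into wells holding test compound dilutions. After 4 days at 37 °C, virus-induced giant cell formation was scored microscopically.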

[21] = tested on: Human immunodeficiency virus 1; test: Antiviral activity against Human immunodeficiency virus 1 infected in human CEM cells assessed as inhibition of virus-induced giant cell formation after 4 days by microscopic analysis; format: functional, organism-based; settings: CCRF-CEM; method in brief: as §2
[22] = tested on: HEL; test: Cytotoxicity against human HEL cells 3 days by coulter counting; format: functional; settings: 72 h
Method in brief: (§3)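 Cells were suspended at 300,000–500,000 cells/mL and added 1:1 to compound dilutions. Incubation was at 37 °C, 2 days for L1210 and 3 days for CEM, HeLa and HEL. Cells were counted with a Coulter counter. CC50 is the concentration inhibiting cell proliferation by 50%.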

[23] = tested on: HeLa; test: Cytotoxicity against human HeLa cells 3 days by coulter counting; format: functional; settings: 72 h; method in brief: as §3
[24] = tested on: CCRF-CEM; test: Cytotoxicity against human CEM cells 3 days by coulter counting; format: functional; settings: 72 h; method in brief: as §3
[25] = tested on: L1210; test: Cytotoxicity against mouse L1210 cells 2 days by coulter counting; format: functional; settings: L1210, 48 h; method in brief: as §3

Row | SMILES | Activity [1] | Activity [2] | Activity [3] | Activity [4] | Activity [5] | Activity [6] | Activity [7] | Activity [8] | Activity [9] | Activity [10] | Activity [11] | Activity [12] | Activity [13] | Activity [14] | Activity [15] | Activity [16] | Activity [17] | Activity [18] | Activity [19] | Activity [20] | other results
1 | CCOP(=O)(OCC)[C@@H]1C[C@H](n2cc(Cn3ccc(=O)[nH]c3=O)nn2)ON1C (racemic) | inactive | inactive | inactive | inactive | inactive | inactive | inactive | inactive | inactive | inactive | inactive | inactive | inactive | inactive | inactive | inactive | inactive | inactive | inactive | inactive | Activity [21]: inactive; CC50 [22]: > 100 µM; CC50 [23]: > 250 µM; CC50 [24]: > 250 µM; CC50 [25]: 235 µM
2 | CCOP(=O)(OCC)[C@@H]1C[C@H](n2cc(Cn3cc(C)c(=O)[nH]c3=O)nn2)ON1C (racemic) | inactive | inactive | inactive | inactive | inactive | inactive | inactive | inactive | inactive | inactive | inactive | inactive | inactive | inactive | inactive | inactive | inactive | inactive | inactive | inactive | Activity [21]: inactive; CC50 [22]: > 100 µM; CC50 [23]: > 250 µM; CC50 [24]: > 250 µM; CC50 [25]: 280 µM
3 | CCOP(=O)(OCC)[C@@H]1C[C@@H](n2cc(Cn3ccc(=O)[nH]c3=O)nn2)ON1C (relative stereo) | inactive | inactive | inactive | inactive | inactive | inactive | inactive | inactive | inactive | inactive | inactive | inactive | inactive | inactive | inactive | inactive | inactive | inactive | inactive | inactive | Activity [21]: inactive; CC50 [22]: > 100 µM; CC50 [23]: ≥ 250 µM; CC50 [24]: > 250 µM; CC50 [25]: > 250 µM
